Compound activity from PubChem.
In the library only some 2.3% were active in any assay of this set; here they are far more common.
TRPC4 PAM = allosterically enhances the mouse TRPC4 cation channel; HEK293 TRPC4beta/mu-opioid, DAMGO EC20, Fluo-4 Ca2+ flux; hits give high values; B-score at 10 µM; 310,000 compounds, 0.42% hits; AID 2227;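 active = B-score of calcium response area above 5 SD of library B-scores, with initial fluorescence ratio within 5 SD of library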;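 also: B-score of integrated fluorescence ratio over time as area under calcium response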
TRPC4 act = activators of mouse TRPC4 channel; HEK293 TRPC4beta/mu-opioid, Fluo4 calcium fluorescence; hits give high values; 310,000 compounds, 0.49% hits; AID 2237; Q9QUQ5; B-score at 10 µM;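 active = B-score above 5 SD of library B-scores, and initial fluorescence ratio not above library mean plus 5 SD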;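 also: positive B-score marks a calcium rise read as TRPC4 activation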
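Assay system: HEK293 stable line with TRPC4beta plus mu-opioid receptor. Times: dye 45 min RT, read 110 s. Measured by: kinetic Fluo4 calcium fluorescence. Measure: B score of integrated ratio. Controls: assay buffer as low control, maximal DAMGO as high control.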
TRPC6 inh = blocks the mouse TRPC6 cation channel. HEK293-TRPC6, membrane potential dye, ACh-evoked depolarization; hits give low values. 310,000 compounds, 1.1% hits. Q61143. B-score at 10 µM;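 active = B-score under library mean minus 3 SD, initial fluorescence not abnormally high, positive integrated signal ratio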;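 also: B-score derived from integrated fluorescence ratio over the kinetic read; more negative B-score means stronger inhibition of depolarization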
TRPC4 block = TRPC4 (mouse) channel inhibition | 300,000 compounds, 0.39% hits | B-score at 10 µM | HEK293 TRPC4beta/mu-opioid, DAMGO-evoked Fluo4 calcium flux; hits give low values | Q9QUQ5;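 active = B-score over 3 SD under the library average, no early fluorescence shift, positive overall ratio signal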
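Assay system: TRPC4beta/mu-opioid receptor HEK293 cell line; compound dosing: single concentration per test compound; detection: Fluo4 Ca2+ flux fluorescence; evaluation: per-well B score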
TRPC6 activator = mouse TRPC6 channel activation. Q61143. HEK293-TRPC6 membrane potential dye fluorescence; hits give high values. B-score at 10 µM. 310,000 compounds, 0.13% hits. AID 2550;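 active = B-score of the integrated fluorescence ratio above library mean plus 3 SD, and starting fluorescence ratio within library mean plus 5 SD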;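 also: higher score means more depolarization so channel activation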
TRPC4 spec 2 = second selectivity test of TRPC6 inhibitors: effect on mouse TRPC4. shares compounds with TRPC6 inh. HEK293 TRPC4/MOR, membrane potential dye fluorescence; channel activated by saturating DAMGO dose. inhibition, % at 10 µM. 920 compounds, 42% hits. AID 2776;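 active = compounds whose fluorescence signal differed from control wells by over 3 SD, either direction, in both duplicate plates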
TRPC4 spec = tests whether TRPC6 inhibitors also affect mouse TRPC4; activity change, negative = inhibition, % at 10 µM; 920 compounds, 61% hits; HEK293 TRPC4/mu-opioid, membrane potential fluorescence; shares compounds with TRPC6 inh;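 active = rise or fall in signal beyond 3 SD of buffer-only wells in both replicate plates, either sign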;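 also: integrated kinetic ratio of fluorescence range over baseline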
HEK293 MPD ctr 2-1 = second counter-screen for TRPC6 inhibitors: parental HEK293 cells | parental HEK293 membrane potential dye fluorescence; maximal acetylcholine challenge after compound addition | signal change vs control, % at 10 µM | AID 2779 | 920 compounds, 31% hits | shares compounds with TRPC6 inh;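 active = membrane potential signal moving either way by over 3 SD of the maximum-effect control, in both duplicate plates, meaning non-specific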
HEK293 MPD ctr-1 = counter-screen for TRPC6 inhibitors: effect in parental HEK293 cells | membrane potential signal change, % at 10 µM | parental HEK293 membrane potential dye fluorescence | 920 compounds, 60% hits | AID 2780 | shares compounds with TRPC6 inh;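 active = membrane potential signal shifting up or down by more than 3 SD of buffer-only wells, on both duplicate plates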
HEK293 MPD ctr-2 = checks TRPC6 modulator effects in parental HEK293 cells; membrane potential dye fluorescence; shares compounds with TRPC6 inh; AID 488924; 2,400 compounds, 51% hits; membrane potential signal change, % at 10 µM;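 active = membrane potential signal moves up or down beyond 5 SD from buffer-only wells, on both duplicate plates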
HEK293 MPD ctr 2-2 = parental HEK293 nonspecific activity of TRPC6 modulators, second screen. shares compounds with TRPC6 inh. inhibition, % at 10 µM. membrane potential dye fluorescence; after compound, maximal acetylcholine stimulation. 2,400 compounds, 14% hits. AID 488926;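 active = membrane potential signal drops by more than 5 SD from the mean control signal, in both duplicate plates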;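 also: plate controls were acetylcholine ECmax control wells for no effect and buffer only wells for full effect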
TRPC4/MOR mod = selectivity of TRPC6 modulators against mouse TRPC4; shares compounds with TRPC6 inh; HEK293 TRPC4/mu-opioid, membrane potential fluorescence; percent change from control (negative = decrease, positive = increase), % at 10 µM; 2,400 compounds, 69% hits; AID 488927;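 active = membrane potential signal moved up or down beyond 5 SD of buffer control wells, in both duplicate plates, actives on both sides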;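 also: plate controls were assay buffer wells for no effect and DAMGO maximal-effect wells for full effect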
TRPC4 ctr inh 2 = second selectivity test of TRPC6 modulators against mouse TRPC4; shares compounds with TRPC6 inh; HEK293 TRPC4/mu-opioid, membrane potential dye fluorescence; stimulated with maximal-effect DAMGO; inhibition, % at 10 µM; 2,400 compounds, 55% hits;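 active = drop in membrane potential signal beyond 5 SD of the control wells in both duplicate plates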;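 also: TRPC4 counter screen for TRPC6 hits run under conditions tuned for TRPC6 not TRPC4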
TRPC6 inh conf = confirmation of mouse TRPC6 inhibitors; shares compounds with TRPC6 inh; HEK293-TRPC6, membrane potential dye, ACh-evoked depolarization; inhibition, % at 10 µM; 3,300 compounds, 43% hits; AID 488960;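 active = fluorescence ratio falls more than 5 SD below the full-stimulation control mean, in both duplicate runs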;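 also: integrated fluorescence ratio of peak minus minimum over baseline after agonist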
TRPC6 act confirm = confirmation of mouse TRPC6 activators. HEK293-TRPC6 membrane potential dye fluorescence, FDSS. activation, % at 10 µM. 2,800 compounds, 11% hits. shares compounds with TRPC6 inh;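 active = ratio signal rise beyond 5 SD above unstimulated control wells' mean, seen in both duplicate runs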;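 also: plate controls were buffer EC0 wells for no effect and acetylcholine ECmax response for full effect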
Numbers without * were called inactive; i = inactive; nt = not tested or not shown; + = active, no number.

SMILES	TRPC4 PAM	TRPC4 act	TRPC6 inh	TRPC4 block	TRPC6 activator	HEK293 MPD ctr-2	HEK293 MPD ctr 2-2	TRPC4/MOR mod	TRPC4 ctr inh 2	TRPC6 inh conf	TRPC6 act confirm	others
CCN(CC)CCCNc1nc(-c2ccccc2)nc2ccccc12	i	i	-8.8*	i	i	nt	nt	nt	nt	76%*	i	TRPC4 spec 2=40%*;TRPC4 spec=-27%*;HEK293 MPD ctr 2-1=35%*;HEK293 MPD ctr-1=-355%*
COc1cc(CCC(=O)OCC(=O)N(CCC#N)c2ccccc2)cc(OC)c1OC	i	i	-5.4*	i	i	i	i	i	i	i	i
OC(CCN1CCCC1)(c1ccccc1)C1CCCCC1 (stereo unspecified)	i	i	-8.2*	i	i	nt	nt	nt	nt	79%*	nt	TRPC4 spec 2=i;TRPC4 spec=24%*;HEK293 MPD ctr 2-1=-14%*;HEK293 MPD ctr-1=15%*
C#CCOCCOCCOCCNc1nc(N2CCN(C(=O)[C@H]([C@@H](C)CC)n3cc([C@@H](N)CC(C)C)nn3)CC2)nc(N2CCN(C(=O)[C@H](CCCCN)n3cc([C@@H](N)CC(C)C)nn3)CC2)n1	i	i	i	i	i	nt	nt	nt	nt	nt	nt
CCCN1CCN(C(c2cc3cc4c(cc3[nH]c2=O)OCO4)c2nnnn2C(C)(C)C)CC1 (stereo unspecified)	i	i	i	i	i	nt	nt	nt	nt	nt	nt
CCn1c(=O)c2cc(C(=O)NCCN(C)C)sc2c2ccccc21	i	i	i	i	i	nt	nt	nt	nt	nt	nt
CC[N+]1(C)CCC(=C2c3ccccc3CC(=O)c3sccc32)CC1 (stereo unspecified)	i	i	-14*	i	i	nt	nt	nt	nt	80%*	i	TRPC4 spec 2=i;TRPC4 spec=i;HEK293 MPD ctr 2-1=43%*;HEK293 MPD ctr-1=i
CC1CCCCN1S(=O)(=O)c1cnc(Cl)c(Br)c1 (stereo unspecified)	i	i	i	i	18*	i	i	i	i	nt	164%*
COc1ccc(/C=C/C(=O)Nc2ccccc2C(=O)NCC(c2ccc(OC)cc2)N(C)C)cc1 (stereo unspecified)	i	48*	-6.8*	-7*	i	nt	nt	nt	nt	i	i	TRPC4 spec 2=12%*;TRPC4 spec=49%*;HEK293 MPD ctr 2-1=i;HEK293 MPD ctr-1=i
COc1cc(/C=C2/SC(=S)N(CC3CCCO3)C2=O)ccc1O (stereo unspecified)	i	i	i	i	16*	212%*	i	89%*	i	i	40%*
O=C(N/N=C/c1cccs1)C1COc2ccccc2O1 (stereo unspecified)	i	i	i	i	i	nt	nt	nt	nt	nt	nt
CCn1c2c(c(=N)c3c1CCC3)CCC2	i	i	-7*	i	i	-234%*	i	-39%*	40%*	36%*	i
Fc1ccc([C@@H]2CCNC[C@H]2COc2ccc3c(c2)OCO3)cc1	i	142*	-5.3*	i	i	i	64%*	39%*	95%*	72%*	i	TRPC4 spec 2=14%*;TRPC4 spec=47%*;HEK293 MPD ctr 2-1=i;HEK293 MPD ctr-1=0.5%*
